Laboratory results: ChEMBL document CHEMBL1155242, “Radiolabeled 5-iodo-3'-O-(17beta-succinyl-5alpha-androstan-3-one)-2'-deoxyuridine and its 5'-monophosphate for imaging and therapy of androgen receptor-positive cancers: synthesis and biological evaluation” (J Med Chem, 2009)

What was measured:
LNCaP [1] = test: Cytotoxicity against human LNCAP cells expressing androgen receptor assessed as cell survival at 8 uCi/mL after 48 hrs; assay type: functional
Outline: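 LNCaP human prostate cancer cells were grown for 48 h with the 125I-labelled compound in the medium, and cell survival was then determined. D37 was expressed as the extracellular concentration in μCi/mL.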

[2] = molecular target: T1, Sex hormone-binding globulin (Homo sapiens, UniProt P04278); test: Binding affinity to human sex hormone binding globulin after 30 mins by size-exclusion HPLC analysis; assay type: ADME
T1 sequence (P04278 whole entry): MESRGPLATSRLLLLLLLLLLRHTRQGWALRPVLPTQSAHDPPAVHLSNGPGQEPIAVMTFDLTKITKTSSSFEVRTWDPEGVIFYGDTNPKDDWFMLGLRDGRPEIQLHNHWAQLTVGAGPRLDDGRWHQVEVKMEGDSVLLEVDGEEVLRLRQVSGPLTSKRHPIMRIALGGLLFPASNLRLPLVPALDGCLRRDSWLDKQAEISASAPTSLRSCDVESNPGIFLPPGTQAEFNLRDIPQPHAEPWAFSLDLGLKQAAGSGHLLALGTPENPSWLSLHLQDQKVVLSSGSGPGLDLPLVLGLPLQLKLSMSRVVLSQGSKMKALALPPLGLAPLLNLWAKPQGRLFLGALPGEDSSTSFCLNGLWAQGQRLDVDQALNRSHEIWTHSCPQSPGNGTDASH
Outline: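 Purified human SHBG diluted in PBS pH 7.1 to a range of concentrations; radioligand in CH3CN (10 μL, ~5.4 μCi average) added, vortexed, 30 min at ambient temperature. Aliquots analysed by size-exclusion HPLC for SHBG-bound peak.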

[3] = molecular target: T2, Sex hormone-binding globulin (Oryctolagus cuniculus, UniProt P15196); test: Binding affinity to rabbit sex hormone binding globulin at 20 uCi after 60 mins by size-exclusion HPLC analysis; assay type: ADME; conditions: 1 h
T2 sequence (P15196 whole entry): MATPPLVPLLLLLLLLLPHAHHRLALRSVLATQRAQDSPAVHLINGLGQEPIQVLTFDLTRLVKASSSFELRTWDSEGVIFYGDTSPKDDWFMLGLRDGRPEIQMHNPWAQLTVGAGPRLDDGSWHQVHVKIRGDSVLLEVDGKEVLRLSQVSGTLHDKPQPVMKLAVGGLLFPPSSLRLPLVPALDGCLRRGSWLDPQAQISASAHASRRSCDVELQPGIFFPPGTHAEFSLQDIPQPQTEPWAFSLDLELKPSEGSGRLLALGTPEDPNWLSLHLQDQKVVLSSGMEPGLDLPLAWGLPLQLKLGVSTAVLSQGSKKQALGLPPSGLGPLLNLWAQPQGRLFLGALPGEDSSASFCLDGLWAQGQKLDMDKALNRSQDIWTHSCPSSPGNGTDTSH
Outline: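 Radioligand incubated 60 min with purified human SHBG or with human, rabbit or mouse serum. Size-exclusion HPLC (TSK3000): 0.1 M potassium phosphate/0.1 M Na2SO4 1:1 pH 6.8 for 20 min, then 0–40% CH3CN over 20 min, held 30 min, 0.7 mL/min.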

Serum = test: Stability in mouse serum assessed as time required for formation of [125I]UdR at 10 to 20 uCi/mL after 60 mins by gamma counting; assay type: ADME, cell-free; conditions: 1 h
[4] = Biodistribution in tumor of athymic NCr mouse xenografted with human OVCAR-3 cells assessed per gram of tissue at an average 39.5 uCi/dose, ip administered 9 days after tumor implantation as six fractionated doses every 4 days measured after 2 weeks of last dose by gamma counting; assay type: ADME, organism-based, Neoplasm; conditions: in vivo, 336 h
Outline: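 OVCAR-3-bearing and healthy athymic mice given fractionated ip doses on the six-dose every-4-days schedule; tissues, tumor and lavaged cells γ-counted at necropsy, %ID/g; DNA-bound 125I in cells measured as cpm/cell.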

LNCaP [5] = test: Cellular uptake in nonproliferating human LNCAP cells expressing androgen receptor after 48 hrs by gamma counting in presence of 1 uM DHT relative to uptake in absence of DHT; assay type: ADME, cell-based
[6] = Biodistribution in […] in athymic NCr mouse xenografted with human OVCAR-3 cells at 45 uCi, ip after 72 hrs by gamma counting; assay type: ADME, organism-based; conditions: in vivo
Outline: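 Athymic NCr-nu/nu mice with ip OVCAR-3; 45 μCi given ip without prior SSKI. Whole-body planar imaging at 72 h with region-of-interest analysis as percent of whole-body activity; peritoneal lavage cells and ascites counted.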

[7] = molecular target: T1, Sex hormone-binding globulin; test: Binding affinity to human sex hormone binding globulin assessed as intact compound remaining at 10 to 20 uCi/mL after 60 mins by instant thin layer chromatography; assay type: ADME; conditions: read-out: Stability
[8] = Ratio of drug level in tumor to kidney in athymic NCr mouse xenografted with human OVCAR-3 cells at 180 uCi, ip administered 9 days after tumor implantation as six fractionated doses every 4 days measured after 1.5 hrs by gamma counting; assay type: ADME, organism-based; conditions: in vivo
[9] = Ratio of drug level in tumor to spleen in athymic NCr mouse xenografted with human OVCAR-3 cells at 180 uCi, ip administered 9 days after tumor implantation as six fractionated doses every 4 days measured after 72 hrs by gamma counting; assay type: ADME, organism-based; conditions: in vivo
OVCAR-3 [10] = test: Cellular uptake in human OVCAR-3 cells xenografted in athymic NCr mouse assessed per gram of cells at 180 uCi, ip administered 9 days after tumor implantation as six fractionated doses every 4 days measured after 12 days by gamma counting; assay type: ADME, organism-based; conditions: in vivo, 288 h
Outline: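 Mice treated with one, three or six ip doses; nonadherent OVCAR-3 cells lavaged at necropsy, 12 days after last of six doses, and counted; %ID/g decay-corrected; DNA-bound fraction measured.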

[11] = Chemical stability in phosphate buffer saline at 0.85 uCi after 1265 mins by HPLC analysis; assay type: physicochemical
[12] = Ratio of drug level in tumor to spleen in athymic NCr mouse xenografted with human OVCAR-3 cells at 180 uCi, ip administered 9 days after tumor implantation as six fractionated doses every 4 days measured after 24 hrs by gamma counting; assay type: ADME, organism-based; conditions: in vivo
OVCAR-3 [13] = test: Antitumor activity against human OVCAR-3 cells xenografted in athymic NCr mouse assessed as number of nonadherent cancer cells in peritoneum at 180 uCi, ip administered 9 days after tumor implantation as six fractionated doses every 4 days measured after 2 weeks of last dose by gamma counting; assay type: functional
Outline: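 OVCAR-3 ip xenografts in athymic mice; six fractionated ip doses every 4 days, total 180 μCi/mouse, with PBS or vehicle ip controls. Nonadherent tumor cells recovered by peritoneal lavage at necropsy, counted and pellet-weighed.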

[14] = molecular target: T1, Sex hormone-binding globulin; test: Binding affinity to human sex hormone binding globulin at 10 to 20 uCi/mL after 60 mins by instant thin layer chromatography; assay type: ADME; conditions: 1 h
[15] = Stability in rabbit serum assessed as half life at 10 to 20 uCi/mL by reversed phase HPLC analysis; assay type: ADME, cell-free, Oryctolagus cuniculus
Outline: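 The compound was incubated with rabbit or human serum at ambient temperature, and aliquots were taken at 1, 5 and 24 h. Aliquots were run on size-exclusion HPLC (TSK3000; 0.1 M potassium phosphate/0.1 M Na2SO4, pH 6.8, then an acetonitrile gradient). Extracts were run on C18 reversed-phase HPLC (water/acetonitrile with 0.07% TFA). Half-lives came from a monoexponential fit.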

LNCaP [16] = test: Cellular uptake in proliferating human LNCAP cells expressing androgen receptor after 24 hrs by gamma counting; assay type: ADME, cell-based
Outline: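 Proliferating LNCaP monolayers exposed 24 h to a range of radioligand concentrations; whole-cell uptake measured.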

SMILES	Survival (LNCaP [1]) [%]	Kd [2] [nM]	Bmax ([2]; human, 0.5 h) [nM]	Activity [3]	Stability (Serum) [min]	Drug uptake [4] [%ID]	Drug uptake (LNCaP [5]) [%]	Drug uptake [6] [%]	remaining at 1 h [7] [%]	Ratio [8]	Ratio [9]	Drug uptake (OVCAR-3 [10]) [%ID]	Stability [11]	Ratio [12]	Activity (OVCAR-3 [13])	Activity [14]	t1/2 [15] [h]	Drug uptake (LNCaP [16])
C[C@]12CCC(=O)C[C@@H]1CC[C@@H]1[C@@H]2CC[C@]2(C)[C@@H](OC(=O)CCC(=O)O[C@H]3C[C@H](n4cc([125I])c(=O)[nH]c4=O)O[C@@H]3COP(=O)(O)O)CC[C@@H]12	90	17.2	4.5	Active	< 10	2.892	30											
C[C@]12CCC(=O)C[C@@H]1CC[C@@H]1[C@@H]2CC[C@]2(C)[C@@H](OC(=O)CCC(=O)O[C@H]3C[C@H](n4cc([125I])c(=O)[nH]c4=O)O[C@@H]3CO)CC[C@@H]12								3.4	> 91	0.9	11.9	0.5	Stable	27.4	1250000000	Active	5.7	Dose-dependent effect
